Measurements from ChEMBL document CHEMBL1240504, “Synthesis of substituted thieno[2,3-d]pyrimidine-2,4-dithiones and their S-glycoside analogues as potential antiviral and antibacterial agents” (Eur J Med Chem, 2010).
≈ marks a conversion by molar mass, not a printed value.

Key:
Escherichia coli [1] = assay: Antibacterial activity against Escherichia coli MTCC 41 at 64 mg/ml after 16 hrs by disk diffusion test; type: functional; parameters: dose or concentration left out as unconfirmed; conditions: MTCC 41, 16 h, read-out: IZ
Pseudomonas putida [2] = assay: Antibacterial activity against ampicillin-resistant Pseudomonas putida MTCC 1072 at 128 mg/ml after 16 hrs by disk diffusion test; type: functional; parameters: dose or concentration left out as unconfirmed; conditions: MTCC 1072, 16 h, read-out: IZ
Vero = assay: Cytotoxicity against african green monkey Vero cells assessed as loss of monolayer present around the plaques; type: cell-based; conditions: Chlorocebus sabaeus
Summary of the method: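 Vero monolayers in serial-dilution trays with HSV-1, run in triplicate, 6 h at 37 °C, 5% CO2. Cells fixed with 3.7% formaldehyde and examined visually. IC50 is the concentration giving about 50% loss of the monolayer around HSV-1 plaques.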

Staphylococcus aureus [3] = assay: Antibacterial activity against Staphylococcus aureus MTCC 1144 after 12 to 16 hrs by turbidity assay; type: functional
Summary of the method: (§1)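 Broth dilution MIC in LB broth. Tubes inoculated, incubated 12–16 h and scored by eye for turbidity (growth) versus clear (no growth).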

Escherichia coli [4] = assay: Antibacterial activity against Escherichia coli MTCC 41 at 128 mg/ml after 16 hrs by disk diffusion test; type: functional; parameters: dose or concentration left out as unconfirmed; conditions: MTCC 41, 16 h, read-out: IZ
[5] = tested on: Human immunodeficiency virus 1; assay: Antiviral activity against HIV1 infected in human CEM cells assessed as protection against virus-induced cytopathic effect after 6 days by XTT assay; type: functional, organism-based; conditions: Human immunodeficiency virus 1, CCRF-CEM, 144 h
Summary of the method: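 CEM T4 lymphocytes received serially diluted compounds (DMSO stock diluted 1:100 in medium, 1:200 final dilution), then HIV-1. Incubated 6 days at 37 °C, 5% CO2. Formazan read spectrophotometrically after XTT, with microscopic check for viable cells. EC50 is the concentration giving 50% protection against the HIV cytopathic effect. AZT-treated wells served as positive control.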

Escherichia coli [6] = assay: Antibacterial activity against Escherichia coli MTCC 41 after 12 to 16 hrs by turbidity assay; type: functional; summary of the method: as §1
CCRF-CEM = assay: Cytotoxicity against […] human CEM cells after 6 days by XTT assay; type: cell-based; conditions: 144 h
Summary of the method: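 Uninfected CEM cultures given serial compound dilutions (DMSO, 1:200 final dilution). Incubated 6 days at 37 °C, 5% CO2, then read by XTT formazan. IC50 is the molar concentration causing 50% inhibition of cell growth.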

Pseudomonas putida [7] = assay: Antibacterial activity against ampicillin-resistant Pseudomonas putida MTCC 1072 at 64 mg/ml after 16 hrs by disk diffusion test; type: functional; parameters: dose or concentration left out as unconfirmed; conditions: MTCC 1072, 16 h, read-out: IZ
[8] = Therapeutic index, ratio of IC50 for human CEM cells to EC50 for HIV1; type: cell-based, CCRF-CEM; conditions: read-out: Ratio IC50/EC50
Summary of the method: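 CEM T4 lymphocytes, with or without HIV-1, were incubated with serially diluted compounds (DMSO solution diluted 1:100 in medium; 1:200 final dilution after cells and virus were added) at 37 °C in 5% CO2 for 6 days. Controls were untreated and AZT-treated. Read-out was XTT formazan, measured spectrophotometrically plus microscopy. EC50 is 50% protection from cytopathic effect; IC50 is 50% growth inhibition in uninfected cultures.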

Staphylococcus aureus [9] = assay: Antibacterial activity against Staphylococcus aureus MTCC 1144 at 128 mg/ml after 16 hrs by disk diffusion test; type: functional; parameters: dose or concentration left out as unconfirmed; conditions: MTCC 1144, 16 h, read-out: IZ
Human alphaherpesvirus 1 [10] = assay: Antiviral activity against HSV1 infected in african green monkey Vero cells assessed as minimum antiviral concentration after 6 hrs; type: functional
Summary of the method: (§2)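 Modified plaque reduction in 96-well trays with no thickening overlay. Compounds dissolved in DMSO and diluted into medium, then serially diluted and added in triplicate to confluent Vero monolayers. Titred HSV-1 added in medium with 10% calf serum. Incubated 6 h at 37 °C, 5% CO2. Cells fixed with 3.7% formaldehyde and examined visually. The end-point concentration was taken from the dilution series.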

Human alphaherpesvirus 1 [11] = assay: Antiviral activity against HSV1 infected in african green monkey Vero cells after 6 hrs by plaque reduction assay; type: functional; parameters: scale not given: the % may be the effect or the level left; summary of the method: as §2
Pseudomonas putida [12] = assay: Antibacterial activity against ampicillin-resistant Pseudomonas putida MTCC 1072 after 12 to 16 hrs by turbidity assay; type: functional; summary of the method: as §1
Staphylococcus aureus [13] = assay: Antibacterial activity against Staphylococcus aureus MTCC 1144 at 64 mg/ml after 16 hrs by disk diffusion test; type: functional; conditions: MTCC 1144, 16 h, read-out: IZ
Summary of the method: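 Disk diffusion (zone of inhibition). Bacterial isolate spread evenly over an agar plate. A filter disk carrying a known amount of compound was placed on the surface and the compound left to diffuse. The inhibition zone in the lawn was read after 16 h incubation.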

| Compound | zone of inhibition (Escherichia coli [1]) | zone of inhibition (Pseudomonas putida [2]) | IC50 (Vero) | MIC (Staphylococcus aureus [3]) | zone of inhibition (Escherichia coli [4]) | EC50 [5] | MIC (Escherichia coli [6]) | IC50 (CCRF-CEM) | zone of inhibition (Pseudomonas putida [7]) | selectivity ratio [8] | zone of inhibition (Staphylococcus aureus [9]) | MAC (Human alphaherpesvirus 1 [10]) | Activity (Human alphaherpesvirus 1 [11]) | MIC (Pseudomonas putida [12]) | zone of inhibition at 64000 µg/mL (Staphylococcus aureus [13]) |
| --- | --- | --- | --- | --- | --- | --- | --- | --- | --- | --- | --- | --- | --- | --- | --- |
| OC[C@H]1O[C@@H](Sc2nc3sc4c(c3c(=S)[nH]2)CCCC4)[C@@H](O)[C@@H]1O | > 2 mm | > 3 mm | > 1.7 µM | > 128 µg/mL | > 3 mm | > 100 µM | 128 µg/mL (≈ 331 µM) | > 100 µM | > 3 mm | > 1 | > 2 mm | 0.29 µM | 30% | 64 µg/mL (≈ 166 µM) | > 2 mm |
| OC[C@H]1O[C@@H](Sc2nc3sc4c(c3c(=S)[nH]2)CCCCC4)[C@@H](O)[C@@H]1O | > 2 mm | > 3 mm | > 1.46 µM | 128 µg/mL (≈ 320 µM) | > 3 mm | > 100 µM | 128 µg/mL (≈ 320 µM) | > 100 µM | > 2 mm | > 1 | > 3 mm | 0.21 µM | 24% | 128 µg/mL (≈ 320 µM) | > 2 mm |
